In the library only some 1.9% were active in any assay of this set; here they are far more common.
M4 PAM: human M4 muscarinic receptor positive allosteric modulators, primary screen, CHO-K1 cells, Fluo-8 calcium fluorescence; AID 624126, 2012; activation, % at 3 µM; CHO-K1 hM4/Gqi5, ACh EC20; 0% = ACh EC20, 100% = maximal ACh; Muscarinic acetylcholine receptor M4 (Homo sapiens), P08173; actives 0.4% (n = 360,000);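 active = activation above its plate's cutoff, the mean activation of sample wells plus 3 SD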
CHRM5 agonist: human M5 muscarinic receptor agonists, primary screen, CHO-K1 cells, Fluo-8 calcium fluorescence; Muscarinic acetylcholine receptor M5 (Homo sapiens), P08912; CHO-K1 hM5 cells; 0% DMSO wells, 100% maximal acetylcholine response; activation, % at 3 µM; actives 0.19% (n = 360,000); AID 624037, 2012;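 active = activation above the run's mean over test compounds plus 3 SD, cut at about 23% in these data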;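 also: signal is peak over basal fluorescence ratio across the kinetic read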
Target sequence (P08912 whole entry, looked up): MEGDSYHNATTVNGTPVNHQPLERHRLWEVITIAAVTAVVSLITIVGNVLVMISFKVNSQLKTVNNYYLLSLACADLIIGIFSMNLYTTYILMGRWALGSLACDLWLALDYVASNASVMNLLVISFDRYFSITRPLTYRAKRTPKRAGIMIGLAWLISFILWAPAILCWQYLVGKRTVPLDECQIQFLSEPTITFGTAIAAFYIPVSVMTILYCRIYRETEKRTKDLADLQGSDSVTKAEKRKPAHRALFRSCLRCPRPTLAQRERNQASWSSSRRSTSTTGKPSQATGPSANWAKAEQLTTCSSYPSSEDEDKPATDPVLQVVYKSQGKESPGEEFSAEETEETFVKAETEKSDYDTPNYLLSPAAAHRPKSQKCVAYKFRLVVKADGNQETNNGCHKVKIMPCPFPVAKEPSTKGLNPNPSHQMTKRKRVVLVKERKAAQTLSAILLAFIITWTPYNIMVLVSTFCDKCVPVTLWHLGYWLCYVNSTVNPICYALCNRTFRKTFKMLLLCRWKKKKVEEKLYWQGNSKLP
CHRM5 antagonist: human M5 muscarinic receptor antagonists, primary screen, CHO cells, Fluo-8 calcium fluorescence | AID 624040, 2012 | Muscarinic acetylcholine receptor M5 (Homo sapiens), P08912 | inhibition, % at 3 µM | CHO-hM5 cells, ACh EC80 | actives 0.59% (n = 360,000);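 active = inhibition above a per-plate cutoff, the mean of that plate's test compounds plus 3 SD, cut at about 27% in these data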
M4 antag: human M4 muscarinic receptor antagonists, primary screen, CHO cells, Fluo-8 calcium fluorescence; CHO-hM4 cells, ACh EC80; inhibition, % at 3 µM; actives 0.73% (n = 360,000); AID 624125, 2012;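 active = inhibition above its plate's cutoff, the mean inhibition of sample wells plus 3 SD, cut at about 27% in these data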
M4 ag: human M4 muscarinic receptor agonists, primary screen, CHO-K1 cells, Fluo-8 calcium fluorescence; actives 0.14% (n = 360,000); Muscarinic acetylcholine receptor M4 (Homo sapiens), P08173; CHO-K1 hM4/Gqi5; vehicle 0%, full acetylcholine response 100%; AID 624127, 2012; activation, % at 3 µM;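 active = activation above the run mean over all test wells plus 3 SD, cut at about 32% in these data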;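 also: peak over basal fluorescence ratio per well then scaled between controls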
CHRM5 PAM: human M5 muscarinic receptor positive allosteric modulators, primary screen, CHO-K1 cells, Fluo-8 calcium fluorescence | Muscarinic acetylcholine receptor M5 (Homo sapiens), P08912 | CHO-K1 hM5, ACh EC20 PAM; 0% = ACh EC20, 100% = ACh EC100 | activation, % at 3 µM | actives 0.3% (n = 360,000);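 active = activation above the run cutoff, the mean activation of all test compounds plus 3 SD, cut at about 18% in these data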
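Replicates: One well per compound, no replicates | System: Human M5 receptor in CHO-K1 cells | Benchmarks: Low control EC20 acetylcholine (0%), high control EC100 acetylcholine (100%) | Probe or stimulus: Acetylcholine, EC20 level | Times: Fluo-8 loading 80 min at 37 °C plus 30 min room temperature | Signal: Intracellular calcium via Fluo-8 fluorescence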
Large screens that a line does not name were inactive.

COc1ccc(CCN(C)C(=O)CN2C(=O)NC3(CCCc4ccccc43)C2=O)cc1OC (stereo unspecified)	M4 PAM 27.0
O=C(Nc1c[nH]c(=O)[nH]c1=O)c1cccc([N+](=O)[O-])c1	CHRM5 PAM 21.7
COc1cc(CNCCc2ccc(S(N)(=O)=O)cc2)ccc1OCc1ccc(Cl)cc1	none
CC1(C)N=C(SCC(=O)Nc2ccc(Cl)cc2Cl)C(c2ccccc2)=N1	none
CC(C)(C)NC(=O)C(c1cccs1)N(C(=O)c1csnn1)c1cccc(F)c1 (stereo unspecified)	none
O=C(Nc1nnc([C@@H]2C[C@H](O)[C@@H](CO)O2)s1)c1c(F)cccc1F	none
CC1(C)CC(=O)C=C(c2ccc(-c3ccccc3)cc2)C1=O	none
O=C(CCNC(=O)c1ccccc1)NNC(=O)c1ccc(F)cc1	none
FC(F)(F)c1cc(CCN2CCNC[C@@H]2CC2CCCCC2)cc(C(F)(F)F)c1	M4 antag 29.1
CN(C)c1ccc2c(=O)cc[nH]c2c1	none
O=C(Cc1ccc(Cl)cc1)Nc1ccc(CN2CCCCC2)cc1	none
O=C(NCCCn1ccnc1)c1cc2ccccc2o1	none
CN(C)c1cc[n+](CC(=O)Nc2ccc(Oc3ccccc3)cc2)cc1	M4 antag 43
O=C(NNC(=O)c1cccc2ccccc12)c1ccccc1O	M4 PAM 17.4
CN(C)S(=O)(=O)c1ccc(C(=O)N2CCN=C2SCc2cccnc2)cc1	M4 PAM 19.5
OC(C#CCN1CCCCCC1)(c1ccccc1)c1cccnc1 (stereo unspecified)	CHRM5 antagonist 55, M4 antag 82
CC[N+]1(CC(O)COC2CC(C)CC(C)(C)C2)CCOCC1 (stereo unspecified)	M4 antag 29.1
O=C(COC(=O)CSc1ccc(Cl)cc1)NCCc1ccccc1	M4 PAM 24
CC1=C(C(=O)Nc2cccc(C(=O)NC3CCCCC3C)c2)SCCO1 (stereo unspecified)	none
COC(=O)[C@H]1C[C@@]2(O)CN(S(=O)(=O)c3ccc(C)cc3)C[C@@]2(OC(=O)NCC2CCCCC2)C[C@H]1C(=O)OC	none
CCCCNc1c(-c2ccc(-c3cccc(Cl)c3)cc2)nc2ccccn12	none
CC(C)CN(C(=O)COC(=O)C12CC3CC(CC(Cl)(C3)C1)C2)c1c(N)n(Cc2ccccc2)c(=O)[nH]c1=O	none
CN1CCN(c2cc(-c3ccccc3)nc3cc(-c4ccc(F)cc4)nn23)CC1	none
COc1ccc2ccccc2c1-c1sc(Nc2ccccc2)n[n+]1-c1ccc(F)cc1	CHRM5 agonist 28.1, CHRM5 antagonist 35.5, M4 ag 32.1
O=C(Nc1ccc(Br)c(C(F)(F)F)c1)c1ccccc1	none
C/C(=N\NC(=O)c1ccc(Cl)cc1)c1cccs1	M4 PAM 22.1
COc1ccc(-n2c(C)nn(C)c2=O)cc1	none
Cc1ccc(NC(=O)c2ccc(Cl)c(S(=O)(=O)N3CCCC3)c2)nc1	none
O=C1CSC(=S)N1Nc1ccccc1	CHRM5 agonist 26
COC(=O)[C@]1(Cc2ccccc2)N[C@H](CN(C)C(=O)c2ccc(F)cc2)[C@@H]2C(=O)N(Cc3ccccc3)C(=O)[C@@H]21	none
CCO[C@H]1OC(C(=O)NCc2nc3ccccc3[nH]2)=C[C@@H](C2CC2)[C@@H]1CCCO	M4 PAM 24
O=C(c1cnn2c(C(F)F)cc(C3CC3)nc12)N1CCc2ccccc2C1	none
O=C(C[n+]1ccc2ccccc2c1)c1ccc2ccc3ccccc3c2c1	none
BrC(/C=N/N1CCN(Cc2ccccc2)CC1)=C/c1ccccc1	none
O=c1nc2n(c3ccc(Br)cc13)CCS2	M4 antag 32.9
COc1ccc(OC)c(NC(=O)C2(C)CCN2C(=O)C2(c3ccccc3)CCCC2)c1 (stereo unspecified)	none
Cc1ccccc1N(Cc1nnc2n1CCCCC2)C(=O)Nc1ccccc1	M4 PAM 27.4
Cc1cc(C)n(-c2ccc(NC(=O)C3CCN(Cc4ccccn4)CC3)cc2)n1	M4 PAM 22
CCOC(=O)c1ccc(NC(=O)NCc2cccnc2)cc1	none
c1ccc(NCCC2OCC3(CO2)COC(CCNc2ccccc2)OC3)cc1 (stereo unspecified)	CHRM5 antagonist 28.8
CC(C)N1CCC(N2CCN(Cc3cc(F)ccc3-n3cccn3)CC2CCO)CC1 (stereo unspecified)	CHRM5 PAM 22
CCc1cccc(NS(=O)(=O)c2c(C)nc3sc(CC)nn3c2=O)c1	CHRM5 antagonist 30, M4 antag 29
Cc1cccc(S(=O)(=O)N[C@@H]2CC[C@@H](CCNS(=O)(=O)c3ccccc3F)O[C@@H]2CO)c1	none
Cc1cccc(NC(=O)Nc2ccc(Cl)cc2)n1	none
O=C(NCc1ccccn1)c1ccc(=O)oc1	M4 PAM 31
CCN(C(=O)COC(=O)c1c(-c2ccccc2)noc1C)C1CCS(=O)(=O)C1 (stereo unspecified)	none
Cc1cc(Cl)ccc1NC(=S)NCc1ccc(S(N)(=O)=O)cc1	none
Nc1ncc(Br)cc1S(=O)(=O)N1CCCCCC1	CHRM5 antagonist 29
O=C(/C=C/c1cccc(Cl)c1)c1ccc([N+](=O)[O-])o1	M4 antag 29
OCCN1CCN(CCCN2c3ccccc3Sc3ccc(C(F)(F)F)cc32)CC1	none
CC[C@H](C)[C@H]1CNC(=S)N1CC1CCN(CCC23CC4CC(CC(C4)C2)C3)CC1	M4 antag 67.1
CC(C)C[C@H]1CNC(=S)N1CC1CCN(CCCCc2ccccc2)CC1	M4 antag 41.8
COC(=O)C1=C(C)NC(C)=C(C(=O)OCCN(C)Cc2ccccc2)C1c1cccc([N+](=O)[O-])c1 (stereo unspecified)	M4 antag 34.9
CC1(C(=O)NS(=O)(=O)C2CC2)CCCN(C(=O)c2ccco2)C1 (stereo unspecified)	none
CC(=O)/C=C1/C(=O)Nc2ccccc21	CHRM5 antagonist 28
CCOC(=O)c1cc(-c2ccccc2)sc1NC(=O)C(C)OC(=O)c1cccc(S(=O)(=O)N(C)C)c1 (stereo unspecified)	CHRM5 PAM 20
CCN1CCCC1CNC(=O)Cn1cc(C)c(=O)[nH]c1=O (stereo unspecified)	none
O=C1Nc2ccccc2-n2nnnc2C1N1CCN(c2ccc(C(F)(F)F)cc2[N+](=O)[O-])CC1 (stereo unspecified)	CHRM5 agonist 24

Screens as filed in PubChem BioAssay.
